According to ChEMBL document CHEMBL1147099, “In vitro and in vivo antibacterial activities of heteroaryl isothiazolones against resistant gram-positive pathogens” (Antimicrob Agents Chemother, 2007):
Converted amounts (≈) assume the structure as drawn.

How the values were obtained:
[1] = AUC (0-24 hrs) in mouse at 20 mg/kg, sc; assay type: ADME, organism-based; set-up: time < 24 hr, dose 20 mg/kg, route subcutaneous; settings: plasma
Method in brief: (§1)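 Fasted mice given one subcutaneous dose (20 or 50 mg/kg); blood taken from groups of three at 0.08, 0.25, 0.5, 1, 2, 4, 8, 24 h. Plasma protein-precipitated with cold acetonitrile plus internal standard, LC-MS/MS (C8, positive ESI, SRM); calibration 5–15,000 ng/ml. Noncompartmental analysis of mean concentrations; AUC to last quantifiable point by linear trapezoidal rule.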

[2] = tested on: Enterococcus faecium; assay: Antibacterial activity against Enterococcus faecium; assay type: functional
Method in brief: (§2)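 Aerobic isolates run by CLSI broth microdilution in cation-adjusted Mueller-Hinton II broth (streptococci plus 2–5% lysed horse blood), about 5 × 10^5 CFU/ml final; 24 h at 35–37°C aerobically; MIC read as lowest concentration without visible growth.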

[3] = tested on: Staphylococcus aureus; assay: Antibacterial activity against methicillin-susceptible Staphylococcus aureus after 24 hrs by broth microdilution method; assay type: functional
Method in brief: (§3)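 Broth microdilution per CLSI in cation-adjusted Mueller-Hinton II broth, final inoculum approximately 5 × 10^5 CFU/ml. Plates were incubated aerobically at 35 to 37°C for 24 h. MIC was the lowest concentration giving no visible growth. Reserpine, where used, was at a final concentration of 20 μg/ml.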

[4] = tested on: Enterococcus faecalis; assay: Antibacterial activity against Enterococcus faecalis; assay type: functional; method in brief: as §2
[5] = Cmax in mouse at 20 mg/kg, sc; assay type: ADME, organism-based; set-up: dose 20 mg/kg, route subcutaneous; settings: in vivo; method in brief: as §1
[6] = Plasma half life in mouse at 50 mg/kg, sc; assay type: ADME, organism-based; set-up: dose 50 mg/kg, route subcutaneous
[7] = Tmax in mouse at 50 mg/kg, sc; assay type: ADME, organism-based; set-up: dose 50 mg/kg, route subcutaneous; settings: in vivo; method in brief: as §1
[8] = Plasma half life in mouse at 20 mg/kg, sc; assay type: ADME, organism-based; set-up: dose 20 mg/kg, route subcutaneous
[9] = tested on: Streptococcus pyogenes; assay: Antibacterial activity against Streptococcus pyogenes; assay type: functional; method in brief: as §2
[10] = Tmax in mouse at 20 mg/kg, sc; assay type: ADME, organism-based; set-up: dose 20 mg/kg, route subcutaneous; settings: in vivo; method in brief: as §1
[11] = tested on: Staphylococcus aureus; assay: Antibacterial activity against methicillin-resistant Staphylococcus aureus after 24 hrs by broth microdilution method; assay type: functional; method in brief: as §3
[12] = tested on: Streptococcus viridans; assay: Antibacterial activity against Streptococcus viridans after 24 hrs by broth microdilution method; assay type: functional
Method in brief: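 CLSI broth microdilution in cation-adjusted Mueller-Hinton II broth, final inoculum about 5 × 10^5 CFU/ml for most strains; streptococci supplemented with 2–5% lysed horse blood, H. influenzae in Haemophilus test medium. Aerobic incubation at 35–37°C for 24 h; MIC = lowest concentration with no visible growth.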

[13] = tested on: Streptococcus pneumoniae; assay: Antibacterial activity against Streptococcus pneumoniae by agar dilution method; assay type: functional
[14] = Cmax in mouse at 50 mg/kg, sc; assay type: ADME, organism-based; set-up: dose 50 mg/kg, route subcutaneous; settings: in vivo; method in brief: as §1
[15] = AUC (0-24 hrs) in mouse at 50 mg/kg, sc; assay type: ADME, organism-based; set-up: time < 24 hr, dose 50 mg/kg, route subcutaneous; settings: plasma; method in brief: as §1
[16] = tested on: Staphylococcus aureus; assay: microbe, parasite or virus in culture; settings: Mu50
[17] = tested on: Staphylococcus aureus; assay: Effect on cellular viability of methicillin-resistant Staphylococcus aureus Mu50 at 10 times MIC by measuring the time required for recovery at 10 times MIC after 1 hr; assay type: functional
Method in brief: (§4)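 S. aureus in log phase, approximately 2–4 × 10^7 CFU/ml in CAMHB, was exposed to 10× MIC for 1 h at 35 to 37°C with shaking, then diluted 1:1,000 into prewarmed CAMHB. Viable counts were taken hourly for 4 to 8 h. PAE = T − C, the time to a 1-log10 rise, treated versus untreated. Mean of two independent experiments.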

[18] = tested on: Staphylococcus aureus; assay: Antibacterial activity against […] Staphylococcus aureus ATCC 29213 after 24 hrs by broth microdilution method; assay type: functional; settings: ATCC 29213, 24 h; method in brief: as §3
[19] = tested on: Staphylococcus aureus; assay: Effect on cellular viability of methicillin-sensitive Staphylococcus aureus ATCC 29213 by measuring the time required for recovery at 10 times MIC after 1 hr; assay type: functional; method in brief: as §4
[20] = tested on: Staphylococcus aureus; assay: Antibacterial activity against ethidium bromide-resistant Staphylococcus aureus BSA643 after 24 hrs by broth microdilution method; assay type: functional; settings: BSA643, 24 h; method in brief: as §3
[21] = tested on: Staphylococcus aureus; assay: Antibacterial activity against ethidium bromide-resistant Staphylococcus aureus Mu50 after 24 hrs by broth microdilution method; assay type: functional; settings: Mu50, 24 h; method in brief: as §3
[22] = tested on: Staphylococcus aureus; assay: Antibacterial activity against ethidium bromide-resistant Staphylococcus aureus BSA678 after 24 hrs by broth microdilution method; assay type: functional; settings: BSA678, 24 h; method in brief: as §3
[23] = tested on: Staphylococcus aureus; assay: Antibacterial activity in CD1 mouse inoculated with methicillin-sensitive Staphylococcus aureus ATCC 13709 in thigh assessed as reduction of bacterial population at 10 mg/kg, sc after 24 hrs; assay type: functional; settings: route subcutaneous
Method in brief: (§5)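 Female CD-1 mice (19 to 28 g) were made neutropenic with cyclophosphamide 150 mg/kg i.p. at 4 days and 1 day before infection. Each thigh was injected i.m. with 0.1 ml of S. aureus suspension. A single s.c. dose was given 2 h postinfection, in groups of three mice. Thighs were homogenized in PBS and plated on trypticase soy agar overnight at 37°C. CFU/thigh was compared with controls at the time of treatment.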

[24] = tested on: Staphylococcus aureus; assay: Antibacterial activity in CD1 mouse inoculated with methicillin-resistant Staphylococcus aureus ATCC 33591 in thigh assessed as reduction of bacterial population at 10 mg/kg, sc after 8 hrs; assay type: functional; settings: route subcutaneous; method in brief: as §5
[25] = tested on: Staphylococcus aureus; assay: Antibacterial activity in CD1 mouse inoculated with methicillin-resistant Staphylococcus aureus ATCC 33591 in thigh assessed as reduction of bacterial population at 10 mg/kg, sc after 6 hrs; assay type: functional; settings: route subcutaneous; method in brief: as §5
[26] = tested on: Staphylococcus aureus; assay: Antibacterial activity in CD1 mouse inoculated with methicillin-resistant Staphylococcus aureus ATCC 33591 in thigh assessed as reduction of bacterial population at 10 mg/kg, sc after 24 hrs; assay type: functional; settings: route subcutaneous; method in brief: as §5
[27] = tested on: Staphylococcus aureus; assay: Antibacterial activity in CD1 mouse inoculated with methicillin-resistant Staphylococcus aureus ATCC 33591 in thigh assessed as reduction of bacterial population at 10 mg/kg, sc after 4 hrs; assay type: functional; settings: route subcutaneous; method in brief: as §5
[28] = tested on: Staphylococcus aureus; assay: Antibacterial activity in CD1 mouse inoculated with methicillin-sensitive Staphylococcus aureus ATCC 13709 in thigh assessed as reduction of CFU/thigh at 10 mg/kg, sc after 4 hrs; assay type: functional; settings: route subcutaneous; method in brief: as §5

Row | Structure (SMILES) | MIC50 [2] [µg/mL] | MIC90 [2] [µg/mL] | MIC50 [3] [µg/mL] | MIC90 [3] [µg/mL] | MIC50 [4] [µg/mL] | MIC90 [4] [µg/mL] | MIC50 [11] [µg/mL] | MIC90 [11] [µg/mL] | MIC50 [12] [µg/mL] | MIC90 [12] [µg/mL] | MIC50 [13] [µg/mL] | MIC90 [13] [µg/mL] | further results
1 | CC(=O)NCC1CN(c2ccc(N3CCOCC3)c(F)c2)C(=O)O1 (single isomer, unassigned) [LINEZOLID] | 2 (≈ 5.93 µM) | 2 (≈ 5.93 µM) | 2 (≈ 5.93 µM) | 2 (≈ 5.93 µM) | 2 (≈ 5.93 µM) | > 16 | 2 (≈ 5.93 µM) | 2 (≈ 5.93 µM) | 1 (≈ 2.96 µM) | 1 (≈ 2.96 µM) | 1 (≈ 2.96 µM) | 1 (≈ 2.96 µM) | AUC(0-t) at 24 h [1]: 29100 ng·h/mL; Cmax [5]: 12200 ng/mL; half-life [6]: 2.18 h; Tmax [7]: 1 h; half-life [8]: 1.17 h; MIC50 [9]: 1 µg/mL (≈ 2.96 µM); MIC90 [9]: 1 µg/mL (≈ 2.96 µM); Tmax [10]: 0.5 h; Cmax [14]: 25500 ng/mL; AUC(0-t) at 24 h [15]: 112000 ng·h/mL
2 | COc1c(N2C[C@@H]3CCCN[C@@H]3C2)c(F)cc2c(=O)c(C(=O)O)cn(C3CC3)c12 [MOXIFLOXACIN] | – | – | – | – | – | – | – | – | – | – | – | – | MIC [16]: 64 µg/mL (≈ 159 µM); Post anitbiotic effect [17]: 1.5 h; MIC [18]: 0.06 µg/mL (≈ 0.149 µM); Post anitbiotic effect [19]: 1.6 h; MIC [20]: 16 µg/mL (≈ 39.9 µM); MIC [21]: 4 µg/mL (≈ 9.96 µM); MIC [22]: > 64 µg/mL
3 | CN[C@H](CC(C)C)C(=O)N[C@H]1C(=O)N[C@@H](CC(N)=O)C(=O)N[C@H]2C(=O)N[C@H]3C(=O)N[C@H](C(=O)N[C@H](C(=O)O)c4cc(O)cc(O)c4-c4cc3ccc4O)[C@H](O)c3ccc(c(Cl)c3)Oc3cc2cc(c3O[C@@H]2O[C@H](CO)[C@@H](O)[C@H](O)[C@H]2O[C@H]2C[C@](C)(N)[C@H](O)[C@H](C)O2)Oc2ccc(cc2Cl)[C@H]1O [VANCOMYCIN] | > 32 | > 32 | 1 (≈ 0.69 µM) | 2 (≈ 1.38 µM) | 2 (≈ 1.38 µM) | > 32 | 1 (≈ 0.69 µM) | 8 (≈ 5.52 µM) | 0.5 (≈ 0.345 µM) | 1 (≈ 0.69 µM) | 0.5 (≈ 0.345 µM) | 0.5 (≈ 0.345 µM) | CFU/ml [23]: 1.37; CFU/ml [24]: 0.58; CFU/ml [25]: 0.49; CFU/ml [26]: 0.31; CFU/ml [27]: 0.32; CFU/ml [28]: 0.31
